Here are results for two compounds from ChEMBL document CHEMBL3272198, “Preparation and in vitro antifungal activities of some quinolizidine derived hemiaminals and beta-tert-amino sulfides” (1976).

The structures appear in SMILES notation. Active and inactive are the calls of the source. The rule behind the calls is not given here.

For test [1], the system named is Blastomyces dermatitidis. In words: Antifungal activity against Blastomyces dermatitidis Gilchrist & Stokes isolate 1107 at 1 ug/ml after 2 weeks (reference value: 35 mm). In kind it is functional. The following applies: Gilchrist & Stokes isolate 1107, 336 h, read-out: DIZ. The essentials:
(§1)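 Mycelial phase grown on Sabouraud dextrose agar at 25°C. Agar pH was set to 6 before the test solution was added and was 5.0-5.5 after. Test solutions contained HOAc and Me2SO, and solvent and blank controls were included. Each quadrant was center-inoculated with a 2 × 2 mm piece of a 2-week-old mycelial culture. Colony diameter was measured weekly for 3 weeks and reported as total increments (mm). Duplicates were run.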

In test [2] the test system is Histoplasma capsulatum. In words: Antifungal activity against Histoplasma capsulatum Darling isolate 1098 at 1 ug/ml after 3 weeks (reference value: 28 mm). In kind it is functional. Particulars: Darling isolate 1098, 504 h, read-out: DIZ.
Test [3] deals with Histoplasma capsulatum. In words: Antifungal activity against Histoplasma capsulatum Darling isolate 1106 at 1 ug/ml after 1 week (reference value: 14 mm). Particulars: Darling isolate 1106, 168 h, read-out: DIZ. In kind it is functional.
In test [4] the test system is Blastomyces dermatitidis. Description: Antifungal activity against Blastomyces dermatitidis Gilchrist & Stokes isolate 1099 at 1 ug/ml after 1 week (reference value: 14 mm). The class given is functional. The following applies: Gilchrist & Stokes isolate 1099, 168 h, read-out: DIZ. The gist of the method: as §1
The test system of test [5] is Histoplasma capsulatum. Description: Antifungal activity against Histoplasma capsulatum Darling isolate 1098 at 1 ug/ml after 2 weeks (reference value: 21 mm). The class given is functional. Particulars: Darling isolate 1098, 336 h, read-out: DIZ.
The next test concerns Trichophyton rubrum. In words: Antifungal activity against Trichophyton rubrum Castellani Sab.1112 at 40 to 80 ug/ml after 2 weeks. The class given is functional, organism-based. The essentials:
(§2)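 Compound in aqueous HOAc/Me2SO was filter-sterilized and mixed into melted (50°) Sabouraud dextrose agar. Agar pH was 7.0-7.5 before addition and 6.0-6.5 after, giving final levels of 10-100 μg/ml. Quadrant plates were center-inoculated with a 2 × 2 mm piece of a 2-week-old mycelial culture, sealed and kept at 25°C. Colony expansion was measured weekly, with solvent and blank controls, in duplicate.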

A further test deals with Sporotrichum. Description: Antifungal activity against Sporotrichum schenckii Hektoen & Perkins (1109) at 40 to 80 ug/ml after 2 weeks. In kind it is functional, organism-based. The essentials:
as §2

Regarding `C[C@@H]1[C@H](O)[C@@H](C)/C=C/C=C/C=C/C=C/C=C/C=C/C=C/[C@H](O[C@@H]2O[C@H](C)[C@@H](O)[C@H](N)[C@@H]2O)C[C@@H]2O[C@](O)(C[C@@H](O)C[C@@H](O)[C@H](O)CC[C@@H](O)C[C@@H](O)CC(=O)O[C@H]1C)C[C@H](O)[C@H]2C(=O)O` [AMPHOTERICIN B], the zone of inhibition at 1 µg/mL in the test with Blastomyces dermatitidis [1] was 19 mm; in the test with Histoplasma capsulatum [2] it was 28 mm; in the test with Histoplasma capsulatum [3], 9 mm; with Blastomyces dermatitidis [4] it was 7 mm; in the test on Histoplasma capsulatum [5], 19 mm.

Regarding `C[C@@H]1CC[C@@H](c2ccoc2)N2C(O)[C@@](C)(Sc3ccccc3)CC[C@@H]12` (some centres not stated), the “diameter of the inhibition zone (DIZ)” value with Trichophyton rubrum and in the test with Sporotrichum was “Active” each time.
